SMILES strings stand for the structures. Calls of active or inactive are those of the source. The rule behind the calls is not given here.

The nature of experiment [1]: (§1) Antibacterial activity against Salmonella Setubal ATCC 19196 assessed as growth inhibition at 50 to 1.56 ug after 24 hrs by TLC assay. The class given is functional, Salmonella enterica subsp. enterica serovar Setubal. The essentials: (§2)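 Direct TLC bioautography: compound amounts from 50 to 1.56 μg applied to precoated TLC plates, overlaid with Mueller Hinton or Sabouraud agar inoculated with microorganism suspension (10⁵ cfu mL⁻¹). Plates incubated 24 h at 37 °C, then stained with aqueous 2,3,5-triphenyltetrazolium chloride (1 mg mL⁻¹). The lowest amount giving an inhibition zone was recorded; <50 μg counted active. Triplicate.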

The subject of experiment [2] is Kocuria rhizophila. Briefly: Antibacterial activity against Micrococcus luteus ATCC 9341 assessed as concentration required to inhibit bacterial growth after 24 hrs by TLC assay. The format is functional. The method, boiled down:
as §2

The test system of a further experiment is Candida dubliniensis. Briefly: Antifungal activity against Candida dubliniensis SM 26 clinical isolate assessed as concentration required to inhibit fungal growth after 24 hrs by TLC assay. The format is functional. The essentials:
as §2

Experiment [3] relates to Staphylococcus epidermidis. Briefly: Antibacterial activity against Staphylococcus epidermidis ATCC 12228 assessed as growth inhibition at 50 to 1.56 ug after 24 hrs by TLC assay. The class given is functional. The method, boiled down: as §2
Experiment [4] deals with Kocuria rhizophila. Briefly: Antibacterial activity against Micrococcus luteus ATCC 9341 assessed as growth inhibition at 50 to 1.56 ug after 24 hrs by TLC assay. The class given is functional. The essentials:
as §2

The subject of a further experiment is Candida albicans. As to the kind of experiment: Antifungal activity against Candida albicans ATCC 10231 assessed as concentration required to inhibit fungal growth after 24 hrs by TLC assay. The format is functional. The essentials:
as §2

Experiment [5] deals with Klebsiella pneumoniae. Briefly: Antibacterial activity against Klebsiella pneumoniae ATCC 10031 assessed as growth inhibition at 50 to 1.56 ug after 24 hrs by TLC assay. The class given is functional. The essentials:
as §2

The next experiment deals with Saccharomyces cerevisiae. Briefly: Antifungal activity against Saccharomyces cerevisiae ATCC 2601 assessed as concentration required to inhibit fungal growth after 24 hrs by TLC assay. The class given is functional. The method, boiled down:
as §2

Experiment [6] concerns Staphylococcus aureus. As to the kind of experiment: Antibacterial activity against Staphylococcus aureus ATCC 6538p assessed as growth inhibition at 50 to 1.56 ug after 24 hrs by TLC assay. The format is functional. The method, boiled down: as §2
Experiment [7] has as its system Staphylococcus epidermidis. Briefly: Antibacterial activity against Staphylococcus epidermidis ATCC 12228 assessed as concentration required to inhibit bacterial growth after 24 hrs by TLC assay. The format is functional. The method, boiled down: as §2
For experiment [8], the system named is Escherichia coli. Briefly: Antibacterial activity against Escherichia coli ATCC 11103 assessed as concentration required to inhibit bacterial growth after 24 hrs by TLC assay. The format is functional. The method, boiled down:
as §2

The next experiment has as its system Cryptococcus neoformans. Briefly: Antifungal activity against Cryptococcus neoformans ATCC 28952 assessed as concentration required to inhibit fungal growth after 24 hrs by TLC assay. The format is functional. The essentials: as §2
In a further experiment the test system is Candida tropicalis. Briefly: Antifungal activity against Candida tropicalis ATCC 750 assessed as concentration required to inhibit fungal growth after 24 hrs by TLC assay. The format is functional. The method, boiled down: as §2
For experiment [9], the system named is Staphylococcus aureus. Briefly: Antibacterial activity against Staphylococcus aureus ATCC 6538p assessed as concentration required to inhibit bacterial growth after 24 hrs by TLC assay. The format is functional. The essentials: as §2
The subject of experiment [10] is Klebsiella pneumoniae. As to the kind of experiment: Antibacterial activity against Klebsiella pneumoniae ATCC 10031 assessed as concentration required to inhibit bacterial growth after 24 hrs by TLC assay. The class given is functional. The method, boiled down:
as §2

The test system of experiment [11] is Escherichia coli. Briefly: Antibacterial activity against Escherichia coli ATCC 11103 assessed as growth inhibition at 50 to 1.56 ug after 24 hrs by TLC assay. The format is functional. The method, boiled down: as §2
Experiment [12] can be described thus: Antibacterial activity against Salmonella Setubal ATCC 19196 assessed as concentration required to inhibit bacterial growth after 24 hrs by TLC assay. The class given is functional, Salmonella enterica subsp. enterica serovar Setubal. The method, boiled down: as §2
The subject of experiment [13] is Salmonella enterica subsp. enterica serovar Setubal. Described as §1. The class given is functional. The method, boiled down:
as §2

Turning to `COC(=O)[C@H](Cc1ccccc1)NC(=O)[C@@H](NC(=O)[C@H](CC(C)C)N(C)C)[C@@H](Oc1ccc(C=O)cc1)c1ccccc1` (mixture of isomers), the Activity (in [1]; in the experiment with Kocuria rhizophila [2]; in the experiment with Candida dubliniensis; in experiment [3]; in the experiment with Kocuria rhizophila [4]; in the experiment with Candida albicans) was less than 50 µg in each case. Moreover, the Activity (in the experiment on Klebsiella pneumoniae [5]; with Saccharomyces cerevisiae; with Staphylococcus aureus [6]; in experiment [7]; with Escherichia coli [8]; in the experiment on Cryptococcus neoformans) was less than 50 µg throughout. The Activity (in the experiment on Candida tropicalis; with Staphylococcus aureus [9]; with Klebsiella pneumoniae [10]; in the experiment on Escherichia coli [11]; in experiment [12]) was less than 50 µg throughout.
For `CC[C@H](C)[C@H](NC(=O)[C@H](NC(=O)[C@H](CC(C)C)N(C)C)[C@H](Oc1ccc(C=O)cc1)c1ccccc1)C(=O)OC`, the “growth inhibition (GI)” value (in [13]; in [3]; in the experiment on Kocuria rhizophila [4]; in the experiment with Klebsiella pneumoniae [5]; in the experiment with Staphylococcus aureus [6]; with Escherichia coli [11]) was “inactive” in each case. The Activity (in the experiment on Kocuria rhizophila [2]; with Candida dubliniensis; in the experiment with Candida albicans; with Saccharomyces cerevisiae; in experiment [7]; in the experiment with Escherichia coli [8]) was less than 50 µg throughout. Further, the Activity (in the experiment with Cryptococcus neoformans; in the experiment on Candida tropicalis; in the experiment on Staphylococcus aureus [9]; with Klebsiella pneumoniae [10]; in experiment [12]) was less than 50 µg each time.
In the case of `CC[C@H](C)[C@H](NC(=O)[C@@H](NC(=O)[C@H](CC(C)C)N(C)C)[C@@H](Oc1ccc(C=O)cc1)c1ccccc1)C(=O)OC`, the Activity (in [1]; in the experiment on Kocuria rhizophila [2]; with Candida dubliniensis; in experiment [3]; with Kocuria rhizophila [4]; with Candida albicans) was less than 50 µg each time. In addition, the Activity (in the experiment on Klebsiella pneumoniae [5]; in the experiment on Saccharomyces cerevisiae; in the experiment on Staphylococcus aureus [6]; in experiment [7]; in the experiment on Escherichia coli [8]; in the experiment on Cryptococcus neoformans) was less than 50 µg in each case. For the same compound, the Activity (in the experiment on Candida tropicalis; in the experiment with Staphylococcus aureus [9]; in the experiment on Klebsiella pneumoniae [10]; in the experiment with Escherichia coli [11]; in experiment [12]) was less than 50 µg throughout.

(Values after ChEMBL document CHEMBL2407049, “Cyclopeptide alkaloids: stereochemistry and synthesis of the precursors of discarines C and D and myrianthine A” (2013).)
